Results as given in ChEMBL document CHEMBL1157144, “Novel 16-membered macrolides modified at C-12 and C-13 positions of midecamycin A1 and miokamycin. Part 1: Synthesis and evaluation of 12,13-carbamate and 12-arylalkylamino-13-hydroxy analogues” (2008).
≈ marks a conversion by molar mass, not a printed value.

Assays:
Assay type in all cases: functional
[1] = tested on: Streptococcus pneumoniae; experiment: Antibacterial activity against susceptible Streptococcus pneumoniae after 20 hrs by agar dilution method
How it was run: (§1)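 MIC by agar dilution. Strains grown on blood agar plates for seed culture. About 5 µl of a suspension of roughly 10^6 CFU/ml spotted onto Sensitivity disk agar with 5% horse blood. Plates incubated at 37 °C for 20 h, then MIC read.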

[2] = tested on: Haemophilus influenzae; experiment: Antibacterial activity against standard Haemophilus influenzae after 20 hrs by agar dilution method; how it was run: as §1
[3] = tested on: Staphylococcus aureus; experiment: Antibacterial activity against standard Staphylococcus aureus after 20 hrs by agar dilution method
How it was run: (§2)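 Agar dilution MIC. The inoculum came from a seed culture in Sensitivity test broth. A 5 µl portion of a cell suspension of about 10^6 CFU/ml was inoculated onto Sensitivity disk agar supplemented with 5% horse blood. Plates were incubated at 37 °C for 20 h, then MIC was read.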

[4] = tested on: Streptococcus pneumoniae; experiment: Antibacterial activity against ermB-inducible resistant Streptococcus pneumoniae after 20 hrs by agar dilution method
How it was run: (§3)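 Agar dilution MIC. Streptococcal strains were pre-cultured on blood agar plates. A 5 µl portion of a cell suspension of about 10^6 CFU/ml was inoculated onto Sensitivity disk agar supplemented with 5% horse blood. Plates were incubated at 37 °C for 20 h, then MIC was read.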

[5] = tested on: Staphylococcus aureus; experiment: Antibacterial activity against susceptible Staphylococcus aureus after 20 hrs by agar dilution method; how it was run: as §2
[6] = tested on: Streptococcus pneumoniae; experiment: Antibacterial activity against ermB-constitutive resistant Streptococcus pneumoniae after 20 hrs by agar dilution method; how it was run: as §3
[7] = tested on: Staphylococcus aureus; experiment: Antibacterial activity against ermB-inducible resistant Staphylococcus aureus after 20 hrs by agar dilution method; how it was run: as §2
[8] = tested on: Streptococcus pyogenes; experiment: Antibacterial activity against mefE efflux-resistant Streptococcus pyogenes after 20 hrs by agar dilution method; how it was run: as §3
[9] = tested on: Staphylococcus aureus; experiment: Antibacterial activity against ermA-constitutive resistant Staphylococcus aureus after 20 hrs by agar dilution method; how it was run: as §2
[10] = tested on: Moraxella catarrhalis; experiment: Antibacterial activity against standard Moraxella catarrhalis after 20 hrs by agar dilution method; how it was run: as §1
[11] = tested on: Haemophilus influenzae; experiment: Antibacterial activity against susceptible Haemophilus influenzae after 20 hrs by agar dilution method; how it was run: as §1
[12] = tested on: Streptococcus pneumoniae; experiment: Antibacterial activity against mefE efflux-resistant Streptococcus pneumoniae after 20 hrs by agar dilution method; how it was run: as §3
[13] = tested on: Streptococcus pyogenes; experiment: Antibacterial activity against ermB-constitutive resistant Streptococcus pyogenes after 20 hrs by agar dilution method; how it was run: as §3
[14] = tested on: Staphylococcus aureus; experiment: Antibacterial activity against ermC-inducible resistant Staphylococcus aureus after 20 hrs by agar dilution method; how it was run: as §2

Row | SMILES | MIC [1] [mg/L] | MIC [2] [mg/L] | MIC [3] [mg/L] | MIC [4] [mg/L] | MIC [5] [mg/L] | MIC [6] [mg/L] | MIC [7] [mg/L] | MIC [8] [mg/L] | MIC [9] [mg/L] | MIC [10] [mg/L] | MIC [11] [mg/L] | MIC [12] [mg/L] | MIC [13] [mg/L] | MIC [14] [mg/L]
1 | CCC(=O)O[C@@H]1CC(=O)O[C@H](C)C[C@H](O)[C@H](N(C)CCCc2ccccc2)/C=C/[C@H](OC(C)=O)[C@H](C)C[C@H](CC=O)[C@H](O[C@@H]2O[C@H](C)[C@@H](O[C@H]3C[C@@](C)(O)[C@@H](OC(=O)CC)[C@H](C)O3)[C@H](N(C)C)[C@H]2O)[C@H]1OC | 0.05 (≈ 0.049 µM) | 1.56 (≈ 1.53 µM) | 0.2 (≈ 0.196 µM) | 12.5 (≈ 12.2 µM) | 0.2 (≈ 0.196 µM) | > 100 | 0.2 (≈ 0.196 µM) | 0.1 (≈ 0.0979 µM) | > 100 | 0.39 (≈ 0.382 µM) | 25 (≈ 24.5 µM) | 0.1 (≈ 0.0979 µM) | 100 (≈ 97.9 µM) | 0.2 (≈ 0.196 µM)
2 | CCC(=O)O[C@@H]1CC(=O)O[C@H](C)C[C@H](O)[C@H](N(C)CCCc2ccncc2)/C=C/[C@H](OC(C)=O)[C@H](C)C[C@H](CC=O)[C@H](O[C@@H]2O[C@H](C)[C@@H](O)[C@H](N(C)C)[C@H]2O)[C@H]1OC | 0.39 (≈ 0.474 µM) | 0.39 (≈ 0.474 µM) | 0.78 (≈ 0.949 µM) | > 100 | 1.56 (≈ 1.9 µM) | > 100 | 1.56 (≈ 1.9 µM) | 6.25 (≈ 7.6 µM) | > 100 | 0.1 (≈ 0.122 µM) | 3.13 (≈ 3.81 µM) | 1.56 (≈ 1.9 µM) | > 100 | 1.56 (≈ 1.9 µM)
3 | CCC(=O)O[C@@H]1CC(=O)O[C@H](C)C[C@H](O)[C@H](N(C)CCCc2ccncc2)/C=C/[C@H](OC(C)=O)[C@H](C)C[C@H](CC=O)[C@H](O[C@@H]2O[C@H](C)[C@@H](O[C@H]3C[C@@](C)(O)[C@@H](OC(=O)CC)[C@H](C)O3)[C@H](N(C)C)[C@H]2O)[C@H]1OC | 0.05 (≈ 0.0489 µM) | 1.56 (≈ 1.53 µM) | 0.2 (≈ 0.196 µM) | > 100 | 0.2 (≈ 0.196 µM) | > 100 | 0.2 (≈ 0.196 µM) | 0.1 (≈ 0.0978 µM) | > 100 | 0.78 (≈ 0.763 µM) | 12.5 (≈ 12.2 µM) | 0.1 (≈ 0.0978 µM) | > 100 | 0.39 (≈ 0.382 µM)
4 | CC[C@H]1OC(=O)[C@H](C)[C@@H](O[C@H]2C[C@@](C)(OC)[C@@H](O)[C@H](C)O2)[C@H](C)[C@@H](O[C@@H]2O[C@H](C)C[C@H](N(C)C)[C@H]2O)[C@](C)(OC)C[C@@H](C)C(=O)[C@H](C)[C@@H](O)[C@]1(C)O [CLARITHROMYCIN] | 0.025 (≈ 0.0334 µM) | 1.56 (≈ 2.09 µM) | 0.1 (≈ 0.134 µM) | > 100 | 0.1 (≈ 0.134 µM) | > 100 | > 100 | 3.13 (≈ 4.18 µM) | > 100 | 0.1 (≈ 0.134 µM) | 6.25 (≈ 8.36 µM) | 0.78 (≈ 1.04 µM) | > 100 | 1.56 (≈ 2.09 µM)
5 | CCC(=O)O[C@@H]1CC(=O)O[C@H](C)C/C=C/C=C/[C@H](OC(C)=O)[C@H](C)C[C@H](CC=O)[C@H](O[C@@H]2O[C@H](C)[C@@H](O[C@H]3C[C@@](C)(O)[C@@H](OC(=O)CC)[C@H](C)O3)[C@H](N(C)C)[C@H]2O)[C@H]1OC | 0.2 (≈ 0.234 µM) | 3.13 (≈ 3.66 µM) | 0.39 (≈ 0.456 µM) | 100 (≈ 117 µM) | 0.39 (≈ 0.456 µM) | > 100 | 0.39 (≈ 0.456 µM) | 0.39 (≈ 0.456 µM) | > 100 | 0.78 (≈ 0.911 µM) | 25 (≈ 29.2 µM) | 0.2 (≈ 0.234 µM) | > 100 | 0.78 (≈ 0.911 µM)
6 | CCC(=O)O[C@@H]1CC(=O)O[C@H](C)C[C@@H]2OC(=O)N(CCCCc3ccccc3)[C@@H]2/C=C/[C@H](OC(C)=O)[C@H](C)C[C@H](CC=O)[C@H](O[C@@H]2O[C@H](C)[C@@H](O[C@H]3C[C@@](C)(O)[C@@H](OC(=O)CC)[C@H](C)O3)[C@H](N(C)C)[C@H]2O)[C@H]1OC | 0.2 (≈ 0.191 µM) | 6.25 (≈ 5.97 µM) | 0.78 (≈ 0.745 µM) | 100 (≈ 95.5 µM) | 0.39 (≈ 0.372 µM) | > 100 | 0.39 (≈ 0.372 µM) | 0.39 (≈ 0.372 µM) | > 100 | 3.13 (≈ 2.99 µM) | > 100 | 0.2 (≈ 0.191 µM) | > 100 | 0.78 (≈ 0.745 µM)
7 | CCC(=O)O[C@@H]1CC(=O)O[C@H](C)C[C@@H]2OC(=O)N(CCCc3ccccc3)[C@@H]2/C=C/[C@H](OC(C)=O)[C@H](C)C[C@H](CC=O)[C@H](O[C@@H]2O[C@H](C)[C@@H](O[C@H]3C[C@@](C)(O)[C@@H](OC(=O)CC)[C@H](C)O3)[C@H](N(C)C)[C@H]2O)[C@H]1OC | 0.2 (≈ 0.194 µM) | 6.25 (≈ 6.05 µM) | 0.78 (≈ 0.755 µM) | > 100 | 0.78 (≈ 0.755 µM) | > 100 | 1.56 (≈ 1.51 µM) | 0.2 (≈ 0.194 µM) | > 100 | 1.56 (≈ 1.51 µM) | 100 (≈ 96.8 µM) | 0.2 (≈ 0.194 µM) | > 100 | 0.78 (≈ 0.755 µM)
8 | CCC(=O)O[C@@H]1CC(=O)O[C@H](C)C[C@H](O)[C@H](N(C)CCCCc2ccccc2)/C=C/[C@H](OC(C)=O)[C@H](C)C[C@H](CC=O)[C@H](O[C@@H]2O[C@H](C)[C@@H](O[C@H]3C[C@@](C)(O)[C@@H](OC(=O)CC)[C@H](C)O3)[C@H](N(C)C)[C@H]2O)[C@H]1OC | 0.05 (≈ 0.0483 µM) | 3.13 (≈ 3.02 µM) | 0.39 (≈ 0.377 µM) | 12.5 (≈ 12.1 µM) | 0.39 (≈ 0.377 µM) | > 100 | 1.56 (≈ 1.51 µM) | 0.2 (≈ 0.193 µM) | > 100 | 0.78 (≈ 0.753 µM) | 25 (≈ 24.1 µM) | 0.2 (≈ 0.193 µM) | 100 (≈ 96.6 µM) | 0.78 (≈ 0.753 µM)
9 | CCC(=O)O[C@@H]1CC(=O)O[C@H](C)C[C@H](O)[C@H](N(C)CCc2ccccc2)/C=C/[C@H](OC(C)=O)[C@H](C)C[C@H](CC=O)[C@H](O[C@@H]2O[C@H](C)[C@@H](O[C@H]3C[C@@](C)(O)[C@@H](OC(=O)CC)[C@H](C)O3)[C@H](N(C)C)[C@H]2O)[C@H]1OC | 0.1 (≈ 0.0993 µM) | 1.56 (≈ 1.55 µM) | 0.39 (≈ 0.387 µM) | 25 (≈ 24.8 µM) | 0.39 (≈ 0.387 µM) | > 100 | 0.78 (≈ 0.774 µM) | 0.2 (≈ 0.199 µM) | > 100 | 0.39 (≈ 0.387 µM) | 25 (≈ 24.8 µM) | 0.1 (≈ 0.0993 µM) | > 100 | 0.39 (≈ 0.387 µM)
10 | CCC(=O)O[C@@H]1CC(=O)O[C@H](C)C[C@@H]2OC(=O)N(Cc3ccccc3)[C@@H]2/C=C/[C@H](OC(C)=O)[C@H](C)C[C@H](CC=O)[C@H](O[C@@H]2O[C@H](C)[C@@H](O[C@H]3C[C@@](C)(O)[C@@H](OC(=O)CC)[C@H](C)O3)[C@H](N(C)C)[C@H]2O)[C@H]1OC | 0.2 (≈ 0.199 µM) | 3.13 (≈ 3.11 µM) | 0.39 (≈ 0.388 µM) | 100 (≈ 99.5 µM) | 0.39 (≈ 0.388 µM) | > 100 | 0.39 (≈ 0.388 µM) | 0.2 (≈ 0.199 µM) | > 100 | 1.56 (≈ 1.55 µM) | 25 (≈ 24.9 µM) | 0.2 (≈ 0.199 µM) | > 100 | 0.78 (≈ 0.776 µM)
